Experimental data from ChEMBL document CHEMBL1124688, “9,11-Epoxy-9-homo-14-thiaprost-5-enoic acid derivatives: potent thromboxane A2 antagonists” (J Med Chem, 1989).
Values joined by “and” are separate entries in the source; they are usually repeats but may differ in a detail not shown here. Equal values may be shown once. Values belong to the compound of their own block, whether it stands above or below them.

Columns and labels:
Rattus norvegicus [1] = species on record: Rattus norvegicus; assay: Concentration required to elicit 50% of the maximal contraction of rat stomach strip; assay type: functional
Outline: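 Rat stomach strip contraction was measured as the concentration giving 50% of the maximal contraction produced by 3×10^-7 M serotonin.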

Cavia porcellus [2] = species on record: Cavia porcellus; assay: In vitro evaluation for antagonist activity against the contraction-induced by histamine (1 ug/mL); assay type: functional; details: read-out: I50
Outline: (§1)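 Guinea pig trachea spirals were contracted by either 9,11-azo-PGH2 (a stable PGH2/TxA2 mimetic) or histamine, and compounds were tested for blockade of these contractions.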

Cavia porcellus [3] = assay: Change in mean arterial blood pressure in guinea pigs by 1 mg/kg of intravenously administered compound; assay type: functional, Artery; details: route intravenous
Outline: (§2)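 Anesthetized guinea pigs were challenged with arachidonic acid, and lung mechanics (lung resistance, dynamic compliance) and mean arterial blood pressure were recorded. Compounds were given as a 1.0 mg/kg rapid iv infusion, with n = 5 versus vehicle. Inhibition above 100% denotes reversal of the blood-pressure response.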

Cavia porcellus [4] = species on record: Cavia porcellus; assay: In vitro evaluation for antagonist activity against the contraction-induced by 9,11-azo-PGH2 (0.1 ug/mL); assay type: functional; details: read-out: I50; outline: as §1
Cavia porcellus [5] = species on record: Cavia porcellus; assay: Duration of action of compound for Inhibition of arachidonic acid-induced response in guinea pigs; assay type: functional
[6] = system: thromboxane-A synthase (Homo sapiens); assay: Percent inhibition on the synthesis of thromboxane B2 at a dose of 1000 uM
[7] = system: thromboxane-A synthase (Homo sapiens); assay: Percent inhibition on the synthesis of thromboxane B2 at a dose of 10 uM
[8] = system: thromboxane-A synthase (Homo sapiens); assay: Percent inhibition on the synthesis of thromboxane B2 at a dose of 100 uM
Homo sapiens [9] = species on record: Homo sapiens; assay: Percentage stimulation on the synthesis of PGE-2 at a dose of 10 uM; assay type: functional
Outline: (§3)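 Arachidonic acid metabolism was measured in a lysed platelet preparation. Thromboxane synthesis (as TxB2) and PGE2 production were determined at each listed test concentration.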

Homo sapiens [10] = species on record: Homo sapiens; assay: (§4) Percentage stimulation on the synthesis of PGE-2 was at a dose of 100 uM; assay type: functional; outline: as §3
Homo sapiens [11] = species on record: Homo sapiens; assay: Percentage stimulation on the synthesis of PGE-2 was at a dose of 1000 uM; assay type: functional; outline: as §3
Rattus norvegicus [12] = species on record: Rattus norvegicus; assay: maximal contraction of rat stomach strip by 3 x 10e -7M serotonin; assay type: functional
Homo sapiens [13] = species on record: Homo sapiens; assay: Percent inhibition on the synthesis of thromboxane B2 at a dose of 31 uM.; assay type: functional; outline: as §3
Homo sapiens [14] = species on record: Homo sapiens; assay: as §4; assay type: functional; outline: as §3; remark: listed apart in the source
Thromboxane A2 receptor [15] = biological target: T1, Thromboxane A2 receptor (Homo sapiens, UniProt P21731); assay: Compound was evaluated for inhibition of specific binding of HSQ (5,6-di-3H-SQ 29,548) in washed platelets; design: species or system Cavia porcellus
T1 sequence (P21731 whole entry): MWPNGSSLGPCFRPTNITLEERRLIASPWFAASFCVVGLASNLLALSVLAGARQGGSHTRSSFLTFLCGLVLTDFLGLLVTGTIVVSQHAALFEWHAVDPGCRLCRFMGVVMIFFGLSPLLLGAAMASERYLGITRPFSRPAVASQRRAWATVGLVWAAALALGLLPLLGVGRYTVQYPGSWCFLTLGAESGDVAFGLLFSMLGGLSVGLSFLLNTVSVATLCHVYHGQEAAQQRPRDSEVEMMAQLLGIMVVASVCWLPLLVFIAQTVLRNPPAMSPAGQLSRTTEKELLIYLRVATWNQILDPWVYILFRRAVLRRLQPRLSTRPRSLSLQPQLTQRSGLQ

Homo sapiens [16] = species on record: Homo sapiens; assay: Percent inhibition on the synthesis of thromboxane B2 at a dose of 10 uM; assay type: functional; outline: as §3
Homo sapiens [17] = species on record: Homo sapiens; assay: Percent inhibition on the synthesis of thromboxane B2 at a dose of 3.1 uM; assay type: functional; outline: as §3
Homo sapiens [18] = species on record: Homo sapiens; assay: In vitro evaluation for arachidonic acid induced platelet aggregation of human platelet-rich plasma; assay type: functional; details: read-out: I50
Outline: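 Human platelet-rich plasma was aggregated with arachidonic acid (800 μM). An ADP (20 μM)-induced aggregation run served as a counter-screen.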

Homo sapiens [19] = species on record: Homo sapiens; assay: Percentage stimulation on the synthesis of PGE-2 was at a dose of 10 uM; assay type: functional; outline: as §3
Homo sapiens [20] = species on record: Homo sapiens; assay: Percent inhibition on the synthesis of thromboxane B2 at a dose of 100 uM; assay type: functional; outline: as §3
Homo sapiens [21] = species on record: Homo sapiens; assay: Percentage stimulation on the synthesis of PGE-2 was at a dose of 3.1 uM; assay type: functional; outline: as §3
Homo sapiens [22] = species on record: Homo sapiens; assay: Percentage stimulation on the synthesis of PGE-2 at a dose of 1.0 uM; assay type: functional; outline: as §3
Homo sapiens [23] = species on record: Homo sapiens; assay: Percentage stimulation on the synthesis of PGE-2 was at a dose of 31 uM; assay type: functional; outline: as §3
Homo sapiens [24] = species on record: Homo sapiens; assay: Percent inhibition on the synthesis of thromboxane B2 at a dose of 1.0 uM; assay type: functional; outline: as §3
Thromboxane A2 receptor [25] = biological target: T1, Thromboxane A2 receptor; assay: Inhibition of specific binding of HSQ(5,6-di-3H-SQ 29,548) in washed platelets; design: species or system Cavia porcellus
[26] = biological target: Thromboxane A2 receptor (Homo sapiens) (UniProt P21731); assay: Compound was evaluated for inhibition of specific binding of HSQ (5,6-di-3H-SQ 29,548) in washed platelets
Cavia porcellus [27] = species on record: Cavia porcellus; assay: Duration of action of compound for inhibition of arachidonic acid-induced response in guinea pigs; assay type: functional
Cavia porcellus [28] = assay: Inhibition of arachidonic acid-induced response in guinea pigs by 1 mg/kg of intravenously administered compound; assay type: functional; design: scale not given: the % may be the effect or the level left; details: route intravenous; outline: as §2
Cavia porcellus [29] = assay: Change in mean arterial blood pressure(MABP) in guinea pigs by 1 mg/kg of intravenously administered compound; assay type: functional, Artery; details: route intravenous, 1 mg/kg; outline: as §2

- IC50 (Cavia porcellus [2]): > 100000 nM
- IC50 (Cavia porcellus [4]): 1600 nM
Compound: CCC/C=C\CSCC1C2CCC(O2)C1C/C=C\CCCC(=O)O (stereo not drawn)
- Activity MABP (Cavia porcellus [3]): 98% and 194%
- Duration (Cavia porcellus [5]): <60 min
- A50 (Rattus norvegicus [1]): 4.3 µM

- inhibition [6]: 75%
- inhibition [7]: 33%
- inhibition [8]: 45%
Compound: CCCCCCSC[C@H]1C2CC[C@@H](O2)[C@H]1C/C=C\CCCC(=O)O (single isomer, unassigned; (+)) [listing 1 of 2 here]
- Stimulation (Homo sapiens [9]): 27%
- Stimulation (Homo sapiens [10]): 44%
- Stimulation (Homo sapiens [11]): -51%

- Kd (Thromboxane A2 receptor [15]): 1.6 nM
- IC50 (Homo sapiens [18]): 1000 nM
- IC50 (Cavia porcellus [2]): > 100000 nM
- IC50 (Cavia porcellus [4]): 500 nM
Compound: CCCCCCSC[C@H]1C2CC[C@@H](O2)[C@H]1C/C=C\CCCC(=O)O (single isomer, unassigned; (-))
- Inhibition (Homo sapiens [13]): 29%
- Stimulation (Homo sapiens [14]): 556%
- Inhibition (Homo sapiens [16]): 17%
- Inhibition (Homo sapiens [17]): 3%
- Stimulation (Homo sapiens [19]): 230%
- Inhibition (Homo sapiens [20]): 69%
- Stimulation (Homo sapiens [21]): 137%
- Activity MABP (Cavia porcellus [3]): 107% and 153%
- Stimulation (Homo sapiens [22]): 174%
- Stimulation (Homo sapiens [23]): 404%
- Inhibition (Homo sapiens [24]): 7%
- Duration (Cavia porcellus [5]): <60 min
- A50 (Rattus norvegicus [1]): 25 µM

- Kd (Thromboxane A2 receptor [25]): 49 nM
- IC50 (Homo sapiens [18]): 200 nM
Compound: C=CCCSCC1C2CCC(O2)C1C/C=C\CCCC(=O)O (stereo not drawn)
- A50 (Rattus norvegicus [1]): 32 µM

- IC50 (Cavia porcellus [2]): > 100000 nM
- IC50 (Cavia porcellus [4]): 1600 nM
Compound: CCC/C=C(\C)CSCC1C2CCC(O2)C1CC=CCCCC(=O)O (stereo not drawn)
- A50 (Rattus norvegicus [1]): 46 µM

- IC50 (Cavia porcellus [2]): > 100000 nM
- IC50 (Cavia porcellus [4]): 400 nM
Compound: CCC/C=C/CSCC1C2CCC(O2)C1CC=CCCCC(=O)O (stereo not drawn)
- Activity MABP (Cavia porcellus [3]): 76% and 192%
- Kd [26]: 3.1 nM
- Duration (Cavia porcellus [5]): <60 min
- A50 (Rattus norvegicus [1]): 26 µM

Second part, the compound before the results:

Compound: O=C(O)CCCC=CCC1C2CCC(O2)C1CSC/C=C/c1ccccc1 (stereo not drawn)
- A50 (Rattus norvegicus [1]): 0.7 µM

Compound: O=C(O)CCC/C=C\CC1C2CCC(O2)C1CSc1ccccc1 (stereo not drawn)
- A50 (Rattus norvegicus [1]): 0.8 µM

Compound: CC/C=C/CCSCC1C2CCC(O2)C1CC=CCCCC(=O)O (stereo not drawn)
- A50 (Rattus norvegicus [1]): 0.04 µM

Compound: CCCCCCSC[C@H]1C2CC[C@@H](O2)[C@H]1C/C=C\CCCC(=O)O (single isomer, unassigned; (+)) [listing 2 of 2 here]
- Contraction (Rattus norvegicus [12]): 6%

Compound: CCSCC1C2CCC(O2)C1C/C=C\CCCC(=O)O (stereo not drawn)
- Contraction (Rattus norvegicus [12]): 13%

Compound: CCCCSCC1C2CCC(O2)C1C/C=C\CCCC(=O)O (stereo not drawn)
- Duration (Cavia porcellus [27]): <60 min
- Activity (Cavia porcellus [28]): 136% and 180%
- Agonist activity (Cavia porcellus [29]): 58% and 98%
